Laboratory results as given in ChEMBL document CHEMBL1144425, “Design of benzophenone-containing photoactivatable linear vasopressin antagonists: pharmacological and photoreactive properties” (J Med Chem, 2005).

Tests used:
Vasopressin V1a receptor [1] = biological target: Vasopressin V1a receptor (Homo sapiens, UniProt P37288); assay: Binding affinity against human vasopressin V1a receptor expressed in CHO cells; assay type: cell-based
In short: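 Competition binding on membranes of CHO cells expressing the human V1a receptor (2 to 3 µg protein). Each compound was tested at 10^-12 to 10^-6 M against a radioiodinated linear antagonist (45-80 pM). Incubation was 1 h at 30 °C in 50 mM Tris, 5 mM MgCl2, pH 7.4, with 1 mg/mL BSA, in triplicate, then GF/C filtration. Data were fitted by nonlinear least-squares regression.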

Vasopressin V1a receptor [2] = biological target: Vasopressin V1a receptor (Rattus norvegicus, UniProt P30560); assay: Binding affinity against rat vasopressin V1a receptor
Vasopressin V1a receptor (Rattus norvegicus, UniProt P30560), sequence (P30560 whole entry): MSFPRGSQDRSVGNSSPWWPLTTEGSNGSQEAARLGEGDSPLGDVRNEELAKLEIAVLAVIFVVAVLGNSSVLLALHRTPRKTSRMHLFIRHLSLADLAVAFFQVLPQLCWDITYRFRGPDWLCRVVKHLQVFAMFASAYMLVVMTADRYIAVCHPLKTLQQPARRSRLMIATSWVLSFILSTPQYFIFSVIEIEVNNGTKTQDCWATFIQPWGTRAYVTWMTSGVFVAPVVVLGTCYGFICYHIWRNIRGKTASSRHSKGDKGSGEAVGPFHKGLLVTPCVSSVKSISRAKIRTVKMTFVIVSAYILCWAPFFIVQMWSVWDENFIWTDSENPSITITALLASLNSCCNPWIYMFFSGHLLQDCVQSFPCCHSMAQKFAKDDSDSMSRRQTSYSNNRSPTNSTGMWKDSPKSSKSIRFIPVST

Vasopressin V1a receptor (Homo sapiens, UniProt P37288), sequence (P37288 whole entry): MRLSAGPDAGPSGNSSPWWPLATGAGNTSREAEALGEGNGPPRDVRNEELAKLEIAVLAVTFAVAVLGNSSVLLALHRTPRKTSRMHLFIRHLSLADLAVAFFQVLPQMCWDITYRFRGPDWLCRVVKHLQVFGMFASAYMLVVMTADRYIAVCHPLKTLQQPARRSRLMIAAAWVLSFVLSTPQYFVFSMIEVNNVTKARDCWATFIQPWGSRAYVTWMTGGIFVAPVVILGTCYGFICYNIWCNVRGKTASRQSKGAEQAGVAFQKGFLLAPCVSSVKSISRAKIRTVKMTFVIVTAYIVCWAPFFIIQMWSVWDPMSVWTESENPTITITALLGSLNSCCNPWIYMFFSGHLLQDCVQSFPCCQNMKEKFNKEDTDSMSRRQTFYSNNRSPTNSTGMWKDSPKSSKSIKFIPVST

Row | SMILES | Ki (Vasopressin V1a receptor [1]) | Ki (Vasopressin V1a receptor [1]; cho) | other results
1 | COc1ccc(C[C@@H](NC(=O)c2ccc(C(=O)c3ccccc3)cc2)C(=O)N[C@@H](Cc2ccccc2)C(=O)N[C@@H](CCC(N)=O)C(=O)N[C@@H](CC(N)=O)C(=O)N[C@@H](CCCN=C(N)N)C(=O)N2CCC[C@H]2C(=O)N[C@@H](CCCN=C(N)N)C(=O)N[C@@H](Cc2ccc(O)c(I)c2)C(N)=O)cc1 | 18 nM |  | 
2 | CC(=O)N[C@H](Cc1ccc(C(=O)c2ccccc2)cc1)C(=O)N[C@@H](Cc1ccccc1)C(=O)N[C@@H](CCC(N)=O)C(=O)N[C@@H](CC(N)=O)C(=O)N[C@@H](CCCNC(=N)N)C(=O)N1CCC[C@H]1C(=O)N[C@@H](CCCNC(=N)N)C(=O)N[C@@H](Cc1ccc(O)c(I)c1)C(N)=O |  | 24 nM | 
3 | NC(=O)CC[C@H](NC(=O)[C@H](Cc1ccccc1)NC(=O)[C@@H](Cc1ccc(C(=O)c2ccccc2)cc1)NC(=O)Cc1ccccc1)C(=O)N[C@@H](CC(N)=O)C(=O)N[C@@H](CCCN=C(N)N)C(=O)N1CCC[C@H]1C(=O)N[C@@H](CCCN=C(N)N)C(=O)N[C@@H](Cc1ccc(O)c(I)c1)C(N)=O | 0.8 nM |  | 
4 | COc1ccc(C[C@@H](NC(=O)CNC(=O)c2ccc(C(=O)c3ccccc3)cc2)C(=O)N[C@@H](Cc2ccccc2)C(=O)N[C@@H](CCC(N)=O)C(=O)N[C@@H](CC(N)=O)C(=O)N[C@@H](CCCCN)C(=O)N2CCC[C@H]2C(=O)N[C@@H](CCCNC(=N)N)C(=O)N[C@@H](Cc2ccc(O)c(I)c2)C(N)=O)cc1 |  | 115 nM | 
5 | N=C(N)NCCC[C@H](NC(=O)[C@@H]1CCCN1C(=O)[C@H](CCCNC(=N)N)NC(=O)[C@H](CC(N)=O)NC(=O)[C@H](CCC(N)=O)NC(=O)[C@H](Cc1ccccc1)NC(=O)[C@@H](N)Cc1ccc(C(=O)c2ccccc2)cc1)C(=O)N[C@@H](Cc1ccc(O)c(I)c1)C(N)=O |  | 148 nM | 
6 | COc1ccc(C[C@@H](NC(=O)CCCc2ccc(N=[N+]=[N-])cc2)C(=O)N[C@@H](Cc2ccccc2)C(=O)N[C@@H](CCC(N)=O)C(=O)N[C@@H](CC(N)=O)C(=O)N[C@@H](CCCNC(=N)N)C(=O)N2CCC[C@H]2C(=O)N[C@@H](CCCNC(=N)N)C(=O)N[C@@H](Cc2ccc(O)c(I)c2)C(N)=O)cc1 |  |  | Ki (Vasopressin V1a receptor [2]): 0.18 nM
7 | CC(=O)N[C@@H](Cc1ccc(C(=O)c2ccccc2)cc1)C(=O)N[C@@H](Cc1ccccc1)C(=O)N[C@@H](CCC(N)=O)C(=O)N[C@@H](CC(N)=O)C(=O)N[C@@H](CCCNC(=N)N)C(=O)N1CCC[C@H]1C(=O)N[C@@H](CCCNC(=N)N)C(=O)N[C@@H](Cc1ccc(O)c(I)c1)C(N)=O |  | 1490 nM | 

More lines, main results first:

Row | Ki (Vasopressin V1a receptor [1]) | Ki (Vasopressin V1a receptor [1]; cho) | SMILES | other results
8 | 2.5 nM |  | N=C(N)NCCC[C@H](NC(=O)[C@@H]1CCCN1C(=O)[C@H](CCCNC(=N)N)NC(=O)[C@H](CC(N)=O)NC(=O)[C@H](CCC(N)=O)NC(=O)[C@H](Cc1ccccc1)NC(=O)[C@H](Cc1ccc(C(=O)c2ccccc2)cc1)NC(=O)Cc1ccccc1)C(=O)N[C@@H](Cc1ccc(O)c(I)c1)C(N)=O | 
9 |  | 20 nM | NC(=O)CC[C@H](NC(=O)[C@H](Cc1ccccc1)NC(=O)[C@H](N)Cc1ccc(C(=O)c2ccccc2)cc1)C(=O)N[C@@H](CC(N)=O)C(=O)N[C@@H](CCCN=C(N)N)C(=O)N1CCC[C@H]1C(=O)N[C@@H](CCCN=C(N)N)C(=O)N[C@@H](Cc1ccc(O)c(I)c1)C(N)=O | 
10 |  | 462 nM | COc1ccc(C[C@@H](NC(=O)C(N)Cc2ccc(C(=O)c3ccccc3)cc2)C(=O)N[C@@H](Cc2ccccc2)C(=O)N[C@@H](CCC(N)=O)C(=O)N[C@@H](CC(N)=O)C(=O)N[C@@H](CCCNC(=N)N)C(=O)N2CCC[C@H]2C(=O)N[C@@H](CCCNC(=N)N)C(=O)N[C@@H](Cc2ccc(O)c(I)c2)C(N)=O)cc1 (stereo not given in full) | 
